From ChEMBL document CHEMBL1146088 (J Med Chem, 2006)

Experiments:
[1] = biological target: T1, Transient receptor potential cation channel subfamily V member 1 (Homo sapiens, UniProt Q8NER1); assay: Maximal agonist activity on human recombinant TRPV1-mediated enhancement of intracellular calcium concentration in HEK293 cells at 10 uM; assay type: functional, cell-based
Method in brief: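 Fluo-3-loaded HEK-293 cells overexpressing human TRPV1, in Tyrode pH 7.4 at 25 °C, fluorescence ex 488/em 540 nm. Compound at 10 µM. Peak rise in intracellular Ca2+ expressed as percent of the response to ionomycin (4 µM).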

RBL-2H3 = assay: Inhibition of AEA uptake in RBL2H3 cells; assay type: functional, cell-based, Rattus norvegicus, Wistar
Method in brief: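 RBL-2H3 cells incubated 5 min at 37 °C with [14C]AEA (2.4 µM, 10 000 cpm), with or without varying inhibitor concentrations. Medium extracted with CHCl3/CH3OH 2:1. Residual [14C]AEA in the lyophilized organic phase was measured by scintillation counting as an index of uptake.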

Cannabinoid receptor 2 = Cannabinoid receptor 2 (Homo sapiens, UniProt P34972); assay: Binding affinity to human recombinant CB2 receptor expressed in COS cells; assay type: cell-based
Cannabinoid receptor 2, sequence (P34972 whole entry): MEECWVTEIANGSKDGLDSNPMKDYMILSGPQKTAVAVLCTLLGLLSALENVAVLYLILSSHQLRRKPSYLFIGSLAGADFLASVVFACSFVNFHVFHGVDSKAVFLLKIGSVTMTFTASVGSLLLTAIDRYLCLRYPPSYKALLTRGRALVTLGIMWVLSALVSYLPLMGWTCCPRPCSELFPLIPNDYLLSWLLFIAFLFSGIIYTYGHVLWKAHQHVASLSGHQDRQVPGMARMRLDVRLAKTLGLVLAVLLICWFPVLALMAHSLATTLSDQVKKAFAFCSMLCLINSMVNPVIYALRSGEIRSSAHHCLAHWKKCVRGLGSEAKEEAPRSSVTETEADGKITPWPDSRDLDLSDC

Rattus norvegicus = organism: Rattus norvegicus; assay: Metabolic stability in rat brain membrane assessed by inhibition of AEA hydrolysis; assay type: ADME
Method in brief: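 Mixture extracted with 2 volumes CHCl3/CH3OH 2:1. [14C]ethanolamine in the aqueous phase counted by scintillation. Value is the concentration giving 50% inhibition of hydrolysis.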

Cannabinoid receptor 1 = Cannabinoid receptor 1 (Homo sapiens, UniProt P21554); assay: Binding affinity to human recombinant CB1 receptor expressed in COS cells; assay type: cell-based
Cannabinoid receptor 1, sequence (P21554 whole entry): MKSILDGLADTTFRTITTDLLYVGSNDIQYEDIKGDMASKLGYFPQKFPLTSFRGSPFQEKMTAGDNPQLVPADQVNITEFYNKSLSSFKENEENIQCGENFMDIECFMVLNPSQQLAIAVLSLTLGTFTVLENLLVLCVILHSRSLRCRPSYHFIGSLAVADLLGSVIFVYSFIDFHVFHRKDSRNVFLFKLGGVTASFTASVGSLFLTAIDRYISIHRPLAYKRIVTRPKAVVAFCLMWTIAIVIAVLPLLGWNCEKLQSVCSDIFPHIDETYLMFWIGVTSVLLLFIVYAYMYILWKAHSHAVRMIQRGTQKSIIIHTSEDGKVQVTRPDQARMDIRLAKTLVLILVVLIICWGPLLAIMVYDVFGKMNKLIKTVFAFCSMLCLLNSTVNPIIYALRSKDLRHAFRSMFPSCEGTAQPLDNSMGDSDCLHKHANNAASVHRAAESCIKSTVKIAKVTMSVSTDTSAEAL

[2] = biological target: T1, Transient receptor potential cation channel subfamily V member 1; assay: Agonist activity on human recombinant TRPV1-mediated enhancement of intracellular calcium concentration in HEK293 cells; assay type: functional, cell-based
Method in brief: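 HEK-293 cells stably overexpressing human TRPV1, plated on poly-L-lysine the day before. Loaded 2 h at 25 °C with 4 µM Fluo-3 methyl ester (0.04% Pluronic), washed, trypsinized and resuspended in Tyrode pH 7.4. Stirred-cuvette fluorescence (ex 488/em 540 nm) at 25 °C, read before and after compound at various concentrations. EC50 is the concentration giving half-maximal stimulation.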

[3] = Rattus norvegicus, Wistar, RBL-2H3, read-out: IC50
[4] = Rattus norvegicus, Brain, read-out: IC50

T1 sequence (Q8NER1 whole entry): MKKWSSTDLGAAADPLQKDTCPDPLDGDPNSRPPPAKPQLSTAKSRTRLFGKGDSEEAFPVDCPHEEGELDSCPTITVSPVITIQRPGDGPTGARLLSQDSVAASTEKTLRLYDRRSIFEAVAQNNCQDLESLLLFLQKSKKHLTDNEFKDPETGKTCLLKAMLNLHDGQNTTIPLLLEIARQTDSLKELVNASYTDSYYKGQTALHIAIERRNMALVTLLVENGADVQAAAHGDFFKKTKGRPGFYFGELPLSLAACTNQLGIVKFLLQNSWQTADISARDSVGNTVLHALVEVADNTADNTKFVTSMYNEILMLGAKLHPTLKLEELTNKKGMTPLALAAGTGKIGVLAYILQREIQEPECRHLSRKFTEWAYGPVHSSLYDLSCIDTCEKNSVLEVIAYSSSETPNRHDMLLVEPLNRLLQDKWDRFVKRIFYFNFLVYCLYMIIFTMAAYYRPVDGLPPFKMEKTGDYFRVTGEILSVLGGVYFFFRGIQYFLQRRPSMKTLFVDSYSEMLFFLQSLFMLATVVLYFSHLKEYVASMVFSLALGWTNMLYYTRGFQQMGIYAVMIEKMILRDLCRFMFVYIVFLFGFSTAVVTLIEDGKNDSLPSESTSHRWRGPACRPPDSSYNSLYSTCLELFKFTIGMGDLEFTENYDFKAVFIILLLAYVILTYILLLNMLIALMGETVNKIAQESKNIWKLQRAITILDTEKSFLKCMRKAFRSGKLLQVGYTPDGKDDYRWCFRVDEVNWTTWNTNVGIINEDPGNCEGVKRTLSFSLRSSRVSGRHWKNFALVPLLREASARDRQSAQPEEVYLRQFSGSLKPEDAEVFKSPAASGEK

| IC50 (RBL-2H3; rbl-2h3) | Ki (Cannabinoid receptor 2; cos) | IC50 (Rattus norvegicus) | Ki (Cannabinoid receptor 1; cos) | EC50 ([2]; hek293) | Structure (SMILES) | Emax [1] [%] | IC50 (RBL-2H3; [3]) [µM] | Ki (Cannabinoid receptor 2; read-out: Ki) [µM] | IC50 (Rattus norvegicus; [4]) [µM] | Ki (Cannabinoid receptor 1; read-out: Ki) [µM] | EC50 ([2]; read-out: EC50) [µM] |
| --- | --- | --- | --- | --- | --- | --- | --- | --- | --- | --- | --- |
|  |  |  |  |  | CCCCCCCCCCCCCCCC(=O)ONCCO | 1.8 | > 25 | > 10 | > 50 | > 10 |  |
|  |  |  |  |  | CCCCCCCC/C=C\CCCCCCCC(=O)NCCO [OLEOYLETHANOLAMIDE] | 50.1 | 20 | > 10 | 23 | 1.1 | 0.89 |
|  |  |  |  |  | CCCCC/C=C\C/C=C\C/C=C\C/C=C\CCCC(=O)NCCO [ANANDAMIDE] | 54.7 | 14.5 |  | 19 |  | 0.49 |
|  |  |  |  |  | CCCCC/C=C\C/C=C\C/C=C\C/C=C\CCCC(=O)ONCCO | 28 | > 25 | 2.4 | > 50 | 3.5 |  |
|  |  |  |  |  | CCCCCCCC/C=C\CCCCCCCC(=O)NOCCO | 50 | 22.5 | 3.8 | > 50 | > 10 | 0.32 |
|  |  |  |  |  | CCCCCCCCCCCCCCCC(=O)N(O)CCO | 37 | > 25 | > 10 | > 50 | > 10 | 0.6 |
|  |  |  |  |  | CCCCCCCC/C=C\CCCCCCCC(=O)N(O)CCO | 53.5 | 20 | 5.4 | > 50 | > 10 | 0.4 |
|  |  |  |  |  | CCCCC/C=C\C/C=C\C/C=C\C/C=C\CCCC(=O)N(O)CCO | 55.3 | > 25 | 1.9 | > 50 | 3.9 | 0.26 |
|  |  |  |  |  | CCCCC/C=C\C/C=C\C/C=C\C/C=C\CCCC(=O)NOCCO | 58.5 | > 25 | 0.081 | 25 | 0.47 | 0.25 |
|  |  |  |  |  | CCCCCCCCCCCCCCCC(=O)NOCCO | 11.2 | > 25 | > 10 | > 50 | > 10 |  |
| Not Active | Not Active | Not Active | Not Active | Not Active | CCCCCCCCCCCCCCCC(=O)NCCO [PALMIDROL] |  |  |  |  |  |  |
|  |  |  |  |  | CCCCCCCC/C=C\CCCCCCCC(=O)ONCCO | 14.3 | > 25 | 8.6 | > 50 | > 10 |  |
